# Test results reported in publication PMC3112262 (The Journal of surgical research, 2011).
# Ends that are not written are not given here.
# How the values were obtained:
# kinase = settings: cited from earlier work
# [1] = effect of the CPP sequence; ref [37]; cited from earlier work
# [2] = test system: HSPB1 in human keloid fibroblasts; settings: ref [36]; cited from earlier work
# mesothelial cells = settings: ref [37]; cited from earlier work
# rat colon anastomosis [3] = settings: in vivo
# [4] = target: human recombinant MK2 (h) (Homo sapiens, UniProt P49137); experiment: Radiometric MK2 kinase inhibition; assay type: biochemical
# rat colon anastomosis [5] = experiment: Anastomotic healing: hydroxyproline assay; assay type: in vivo; settings: single treatment at surgery, both time points (4 and 10 days)
# [6] = rat
# MK2 = settings: ref [35]; cited from earlier work
# [7] = test system: human pleural mesothelial cells (CRL-9444); experiment: IL-6 ELISA, cytokine-stimulated mesothelial cells; assay type: cell-based; settings: for cytokine-induced IL-6 expression, time and dose dependence: 0.1, 1, or 10 ng/mL cytokine, 2, 6, 12, 24 h, triplicate
# How it was run: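 Human pleural mesothelial cells were grown in supplemented Medium199 with 10% FBS and held 24 h in serum-free medium before cytokine (IL-1β or TNF-α) and/or test compound treatment. Media IL-6 was measured by sandwich ELISA at room temperature with 300 rpm shaking and ABTS substrate. Absorbance was read at 405 nm minus 650 nm every 5 min for 50 min. Samples were run in triplicate and normalised to cell number by Hoechst 33342 DNA stain.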
# [8] = test system: hnRNPA0 in mesothelial cells; experiment: Western blot, hnRNPA0 phosphorylation; assay type: cell-based, human; settings: 1 ng/ml IL-1β
# How it was run: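 Human pleural mesothelial cell line grown to confluence, serum-starved 24 h, then given 1 ng/ml IL-1β with or without test compound (1000 or 3000 µM), added together, for 6 and 12 h. Lysed in urea/phosphatase-inhibitor buffer. 20 µg protein run on 12% gels, probed for phospho-hnRNPA0 (Ser84) and β-actin, detected by infrared imaging. Band intensity normalized to β-actin.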
# human recombinant MK2 (h), sequence (P49137 whole entry): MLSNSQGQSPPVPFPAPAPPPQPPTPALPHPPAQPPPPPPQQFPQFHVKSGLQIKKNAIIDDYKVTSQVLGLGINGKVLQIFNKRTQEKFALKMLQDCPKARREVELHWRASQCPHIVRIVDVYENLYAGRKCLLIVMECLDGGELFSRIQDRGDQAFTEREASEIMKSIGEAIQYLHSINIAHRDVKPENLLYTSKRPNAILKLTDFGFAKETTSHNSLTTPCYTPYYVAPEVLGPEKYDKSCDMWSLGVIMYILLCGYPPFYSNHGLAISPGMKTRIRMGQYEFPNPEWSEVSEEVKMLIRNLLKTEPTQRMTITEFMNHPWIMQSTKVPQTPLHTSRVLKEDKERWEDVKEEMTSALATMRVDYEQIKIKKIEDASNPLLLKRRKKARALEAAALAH
substance,measurement,setting,value
WLRRIKAWLRRIKALNRQLGVAA,kinase specificity,"kinase; effect of the CPP sequence, ref [37]",dramatically decreased the kinase specificity of the peptide
same,toxicity,[1],increased its associated toxicity
same,HSPB1 phosphorylation,[2],inhibited HSPB1 phosphorylation in human keloid fibroblasts
YARAAARQARA,peptide specificity conferred by the CPP,kinase; ref [38],maximizes peptide specificity
YARAAARQARAKALARQLGVAA-NH2 [MMI-0100],highest concentration used versus toxic dose for mesothelial cells,mesothelial cells,well below the toxic dose for mesothelial cells
same,anastomosis bursting pressure in words,rat colon anastomosis [3],"did not significantly affect rat weight gain, anastomosis bursting pressure"
same,IC50,[4],22 µM
same,intestinal hydroxyproline content in words,rat colon anastomosis [5],"did not significantly affect rat weight gain, anastomosis bursting pressure or intestinal hydroxyproline (OHP) content at either time point"
same,in vivo side effects,[6],no obvious in vivo side effects
same,animals lost from the treatment group,[6]; in vivo,One animal was lost
same,complications of anastomosis,[6]; in vivo,did not cause any of these complications
KKKALNRQLGVAA [Hayess and Benndorf peptide],MK2 activity in vitro,MK2,does inhibit MK2 activity in vitro
"IL-1β: interleukin-1β (Peprotech), stimulating cytokine","IL-6 expression after six hours, all three concentrations","[7]; 0.1, 1, 10 ng/mL IL-1β, 6 h",significantly increased IL-6 expression after six hours (p<0.05)
same,"cytokine-induced IL-6 expression, time and dose dependence",[7],increased IL-6 expression in a time- and dose-dependent manner
same,"IL-6 expression at 24 hours, two higher concentrations","[7]; 1 and 10 ng/mL IL-1β, 24 h",induced similar levels of IL-6 expression
same,upregulation of phosphorylated hnRNPA0,"[8]; 6 h, compared to controls, normalized to β-actin",2 fold
same,phosphorylation of hnRNPA0 at 12 hours,[8]; 12 h,no longer upregulates the phosphorylation of hnRNPA0
TNF-α,"IL-6 expression, 0.1 ng/mL",[7]; 0.1 ng/mL TNF-α,rarely produced significant increases in IL-6
same,"IL-6 expression, 1 ng/mL","[7]; 1 ng/mL TNF-α, versus untreated control",did not always significantly upregulate IL-6 expression above the untreated control
same,"cytokine-induced IL-6 expression, time and dose dependence",[7],increased IL-6 expression in a time- and dose-dependent manner
same,IL-6 induction potency relative to IL-1β,[7]; excluding 24-hour time point for the highest TNF-α dose,less potent inducer of IL-6 expression than IL-1β
